Screening data from PubChem BioAssay.
KCNQ1 inh: inhibitors of human KCNQ1 potassium channel; P51787; CHO-K1 KCNQ1, FluxOR thallium flux fluorescence; stronger effect = higher value; B-score at 10 µM; hit rate 1.3% among 310,000;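 active = compounds whose thallium flux B-score, printed positive for inhibition, exceeds three library SD while starting fluorescence stays within three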;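 also: channel opened by potassium depolarization with thallium stimulus after 20 min compound exposure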
KCC2 mod: KCC2 (human) Cl- transport modulation. Q9H2X9. hit rate 2.2% among 190,000. B-score of Tl+ flux slope (higher = more flux/activation; lower = inhibition) at 10 µM. KCC2 cells, thallium flux FluoZin-2 fluorescence;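 active = thallium flux slope and its plate-corrected score both differing from the plate sample mean at a set confidence after two filtering rounds, in either direction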;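 also: slope of fluorescence scaled to starting intensity during 10 to 20 s after thallium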
KCNK9 inh: human KCNK9 channel inhibition | HEK293 KCNK9, FluxOR thallium flux fluorescence; stronger effect = lower value | B-score at 10 µM | hit rate 1.2% among 310,000 | AID 488922;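 active = ratio B-score over 3 SD below the library mean, with starting fluorescence within 5 SD of its mean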;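 also: negative B-score means less thallium flux so channel inhibition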
KCNK3 inh: human KCNK3 channel inhibition, primary screen; O14649; CHO-KCNK3 thallium flux, FluxOR fluorescence; stronger effect = lower value; B-score at 10 µM; hit rate 0.84% among 340,000; AID 602410;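 active = B-score under library mean minus 4 SD, starting fluorescence ratio at most library mean plus 5 SD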;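 also: more negative B-score means stronger inhibition of thallium flux through KCNK3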
hERG rescue: compounds protecting human hERG from proarrhythmic drug block | hit rate 0.51% among 310,000 | AID 1511 | activation (rescue from dofetilide block), less the hit threshold, % at 10 µM | Q12809 | CHO-hERG, FluxOR thallium flux, dofetilide IC70 present;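 active = activation above the mean of controls blocked by dofetilide plus 5 SD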;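 also: thallium influx through hERG after potassium depolarization seen as dye fluorescence rise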
KCNQ1 act: potentiates or activates the human KCNQ1 potassium channel; AID 2648; CHO-K1 KCNQ1, thallium flux FluxOR fluorescence; stronger effect = higher value; B-score at 10 µM; hit rate 0.35% among 310,000;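 active = fluorescence ratio B-score, a plate-corrected score, at least three library SD, with initial intensity B-score within 5 SD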
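Assay system: stable KCNQ1 CHO-K1 line; medium: assay buffer, equal DMSO in all wells; timing: 90 min dye loading and 20 min compound exposure, both at room temperature; technique: kinetic FluxOR thallium fluorescence, 10-s 1-Hz baseline, 110-s post-stimulus read; read-out basis: B score of baseline-normalized fluorescence ratio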
KCNK9 block conf: human KCNK9 inhibitor confirmation; AID 492992; hit rate 43% among 4,900; HEK293 KCNK9 cells, FluxOR thallium flux fluorescence; inhibition, % at 10 µM; shares compounds with KCNK9 inh;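 active = thallium signal inhibited by more than 5 SD of the compound-free buffer control wells, on both duplicate plates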;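 also: 0% = assay buffer control wells without compound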
Kir21 sel: selectivity of KCNK9 modulators against mouse Kir2.1. shares compounds with KCNK9 inh. Kir2.1 cells, FluxOR thallium flux fluorescence. inhibition, % at 10 µM. hit rate 4% among 4,900;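 active = thallium signal drop more than 5 SD beyond the mean of the no-compound control wells, seen in both duplicate plates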;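 also: signal is fluorescence rise after thallium addition divided by baseline fluorescence; plate controls were assay buffer only for no effect and full block by chlorpromazine control for full effect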
Target sequence (P35561 whole entry, looked up): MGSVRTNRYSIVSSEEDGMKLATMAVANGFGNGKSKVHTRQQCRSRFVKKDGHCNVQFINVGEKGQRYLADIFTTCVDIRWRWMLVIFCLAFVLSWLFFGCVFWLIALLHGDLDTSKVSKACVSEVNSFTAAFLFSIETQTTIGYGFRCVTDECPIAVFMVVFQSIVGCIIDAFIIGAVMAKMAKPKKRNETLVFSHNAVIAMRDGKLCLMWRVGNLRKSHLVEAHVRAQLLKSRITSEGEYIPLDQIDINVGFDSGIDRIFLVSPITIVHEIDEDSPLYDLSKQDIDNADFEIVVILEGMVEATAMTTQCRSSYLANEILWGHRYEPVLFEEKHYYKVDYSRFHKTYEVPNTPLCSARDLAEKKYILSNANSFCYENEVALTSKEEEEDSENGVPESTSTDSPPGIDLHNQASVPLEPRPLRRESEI
KCNK9 uninduced: non-induced cell nonspecific activity of KCNK9 modulators. shares compounds with KCNK9 inh. non-induced KCNK9-HEK293, FluxOR thallium flux. inhibition, % at 10 µM. hit rate 40% among 4,900. AID 492997;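 active = thallium signal drop beyond 5 SD of the untreated control mean, on both duplicate plates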;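 also: plate controls were buffer only IC0 wells for no effect and SID17386958 at its maximal inhibitory level for full effect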
Active calls of the source: *; i = inactive; . = not tested or not shown. A selection: hits, their analogues and other compounds. The true share with any hit is near 4.1%.

SMILES | KCNQ1 inh | KCC2 mod | KCNK9 inh | KCNK3 inh | hERG rescue | KCNQ1 act | KCNK9 block conf | Kir21 sel | KCNK9 uninduced
CCCn1c2c(c(=N)c3c1CCC3)CCC2 | i | -0.124 | i | i | -5.5 | i | . | . | .
COc1ccc(CCC(=O)Nc2ncc(C)s2)cc1 | i | . | i | i | -3.6 | i | . | . | .
COCCNC(=O)CN(C(=O)Cn1nnc2ccccc21)c1ccc(C)c(F)c1 | i | 0.852 | i | i | -14.3 | i | i | i | i
COc1ccccc1N1CCN(c2nc(C)nc3c2oc2ccccc23)CC1 | i | . | -14.3* | -9.01* | -27.2 | i | i | i | 32.0%*
Cc1cc(C)cc(-n2ncc3c2CCCC3NC(=O)CCN2Cc3ccccc3C2=O)c1 (stereo not drawn) | i | . | i | i | -3.0 | i | . | . | .
Cc1cc2occ(CC(=O)N(C)CC(=O)Nc3ccccc3Cl)c2cc1C | i | . | i | i | -6.8 | i | . | . | .
O=[N+]([O-])c1cccc(-c2ccc(C(=S)N3CCN(c4ccccc4)CC3)o2)c1 | i | 0.15 | -8.27* | i | -12.5 | i | 33.0%* | i | 41.5%*
COc1c(C)cc(C(=O)C2CCCN(C(=O)c3cccc(-n4cccn4)c3)C2)cc1C (stereo not drawn) | i | -2.67 | i | i | -17.1 | i | i | i | i
CSc1ccc(C2C(C(=O)c3ccco3)=C(O)C(=O)N2c2nnc(SC)s2)cc1 (stereo not drawn) | i | . | i | i | -6.2 | i | . | . | .
CC1CC(C)CN(S(=O)(=O)c2ccc(NC(=O)C3COc4ccccc4O3)cc2)C1 (stereo not drawn) | i | -0.227 | i | i | -6.3 | i | i | i | i
COc1ccc(OC)c(N2Cc3ccccc3C2)c1 | i | 2.02 | i | i | -9.5 | i | . | . | .
Cc1cccc(OC(C)C(=O)NC2CCS(=O)(=O)C2)c1C (stereo not drawn) | i | . | i | i | -6.2 | i | . | . | .
Nc1c(C(=O)CSc2nccn2-c2cccc(F)c2)c(=O)[nH]c(=O)n1C1CC1 | . | . | . | i | . | . | . | . | .
Cc1ccc(C2CC2/C(=N/O)c2ccc(F)cc2)cc1 (stereo not drawn) | i | . | i | i | -1.2 | i | . | . | .
CCCCCCn1nc(C(=O)Nc2nc3c(s2)CCCC3)c2ccccc2c1=O | i | 0.4 | -13* | i | -8.3 | i | 58.5%* | i | i
CCOc1ccc(Cc2nnc(SCC(=O)c3ccc(OC)cc3)o2)cc1 | i | 0.642 | i | i | -1.9 | i | . | . | .
Cn1cc(CN2CCCC(CO)(Cc3ccccc3)C2)c2ccccc21 (stereo not drawn) | i | -2.21 | i | i | -10.4 | i | i | i | 28.5%*
Cc1cc2cc(CN(Cc3cccs3)C(c3nnnn3C(C)(C)C)C(C)C)c3nnnn3c2cc1C (stereo not drawn) | i | -0.157 | -9.84* | i | -8.9 | i | 59.0%* | i | 49.0%*
C=CCOc1ccc(/C=C2\SC(=S)N(NS(=O)(=O)c3ccccc3)C2=O)cc1 | i | . | i | i | -3.8 | 15* | i | i | i
CCCn1c(CN2CCN(C(=O)OCC)CC2)nc2cc(NC(=O)CC)ccc21 | i | . | i | i | -9.0 | i | . | . | .
COC(=O)c1ccc(COC(=O)CNC(=O)c2cccs2)cc1 | i | . | i | i | -5.7 | i | . | . | .
CN(C)CCn1c(=O)n(Cc2ccco2)c(=O)c2c3c(sc21)CCCCC3 | i | -0.0221 | i | i | -20.0 | i | i | i | i
CC(C)C(=O)Nc1cccc(NC(=O)c2cccnc2)c1 | i | . | i | i | -6.0 | i | . | . | .
Cc1cccc(NC(=O)CN2CCc3cc4c(cc3C2)OCCCO4)c1 | i | . | i | i | -7.5 | i | i | i | i
Cc1c(C(=O)OCc2ccc(F)cc2)sc2nc3n(c(=O)c12)CCC3 | i | . | i | i | -11.6 | i | . | . | .
SMILES | KCNQ1 inh | KCC2 mod | KCNK9 inh | KCNK3 inh | hERG rescue | KCNQ1 act | KCNK9 block conf | Kir21 sel | KCNK9 uninduced
C=CCSc1nc2sc3c(c2c(=O)n1CC=C)CCc1ccccc1-3 | i | 0.115 | i | i | -15.6 | i | . | . | .
N/C(Cc1cccs1)=N\OC(=O)COc1ccc(Br)cc1Cl | i | -0.535 | i | i | -2.4 | i | . | . | .
Cc1noc(C)c1CSc1nc2ccccc2c(=O)n1-c1ccc(F)cc1F | i | . | i | i | -6.5 | i | i | i | 25.0%*
CCOC(=O)C1=CC[C@H]2c3c(c4ccccc4n3C)C(=O)C1N2C | . | . | . | i | . | . | . | . | .
Cn1c(SCC(=O)NNC(=O)c2ccccc2)nnc1C(F)(F)F | . | . | . | i | . | . | . | . | .
CCC(C(=O)OCC(=O)Nc1ccc(C)c(S(=O)(=O)N2CCOCC2)c1)c1ccccc1 (stereo not drawn) | i | . | i | i | -9.3 | i | . | . | .
O=C(CNc1cc(S(=O)(=O)N2CCOCC2)ccc1N1CCCC1)Nc1ccc(Cl)cc1 | . | . | . | i | . | . | . | . | .
CSc1cccc(NC(=O)C2CCN(S(=O)(=O)c3ccc4c(c3)NC(=O)CO4)CC2)c1 | i | . | i | i | -7.8 | i | . | . | .
COC(=O)c1ccccc1NC(=O)C12CC3CC(C1)CC(n1cnc(Cl)n1)(C3)C2 | i | 0.0156 | i | i | -17.1 | i | i | i | i
NC(=O)c1ccc(/C=N/O)[n+](Cc2ccccc2)c1 | i | . | i | i | -4.2 | i | . | . | .
COc1cccc(OCc2nc(-c3ccc(Br)o3)no2)c1 | i | . | i | i | -12.9 | i | i | i | i
Cc1ccc(S(=O)(=O)NN2C(=O)/C(=C/c3cccc(F)c3)SC2=S)cc1 | i | . | i | i | -1.5 | 10* | i | i | i
CN(C)c1nc(SCc2ccc(Cl)cc2)nc2c1CCCC2 | i | . | -9.9* | i | -10.2 | i | 33.5%* | i | 55.5%*
